CHT PAM: human CHT allosteric activation | Q9GZV3 | CHT-expressing cells, membrane potential dye, choline EC20; active compounds read high; LV-AA mutant CHT in HEK293 cells | B-score at 10 µM | 310,000 tested, 0.49% active | AID 488977;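 active = initial fluorescence not abnormally high and integrated response B-score, plate-corrected, over 3 SD above library mean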
Target sequence (Q9GZV3 whole entry, looked up): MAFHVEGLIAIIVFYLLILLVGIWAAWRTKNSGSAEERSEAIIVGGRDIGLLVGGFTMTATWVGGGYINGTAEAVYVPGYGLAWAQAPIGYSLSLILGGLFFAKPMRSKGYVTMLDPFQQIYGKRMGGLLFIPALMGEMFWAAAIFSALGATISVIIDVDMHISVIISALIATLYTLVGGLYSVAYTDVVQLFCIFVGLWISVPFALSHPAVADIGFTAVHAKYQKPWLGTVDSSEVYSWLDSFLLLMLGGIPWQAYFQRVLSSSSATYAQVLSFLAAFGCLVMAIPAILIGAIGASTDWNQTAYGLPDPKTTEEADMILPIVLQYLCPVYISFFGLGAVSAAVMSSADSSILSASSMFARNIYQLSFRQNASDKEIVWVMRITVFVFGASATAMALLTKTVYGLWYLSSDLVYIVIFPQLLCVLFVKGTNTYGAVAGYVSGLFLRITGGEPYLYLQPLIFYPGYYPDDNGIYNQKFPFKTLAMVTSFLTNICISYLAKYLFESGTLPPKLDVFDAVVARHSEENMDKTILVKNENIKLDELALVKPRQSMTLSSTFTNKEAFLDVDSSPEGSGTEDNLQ
CHT inh: inhibits the human high affinity choline transporter. 310,000 tested, 0.86% active. Q9GZV3. B-score at 10 µM. AID 488975. CHT-expressing cells, membrane potential dye, choline response; active compounds read low;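 active = B-score over 3 SD under the library average, and starting fluorescence ratio not unusually high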;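 also: choline stimulus applied at its EC90 after an EC20 pre-addition; B-score computed on integrated fluorescence ratio after choline addition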
Rad51 HR inh: blocks human Rad51 in homologous recombination. Q06609. hRad51 DNA strand exchange, fluorescence dequenching. inhibition, % at 10 µM. 200,000 tested, 0.085% active. AID 1385;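 active = inhibition above 40% at the single screening dose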;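 also: 0% = DMSO control wells and 100% = blanks with heterologous ssDNA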
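material = hRad51 filaments on single-stranded DNA | reagent = Donor/quencher-labelled 47-bp dsDNA substrate | compound = 10 µM final, single point | schedule = strand-exchange reaction 15 min at room temperature | measured by = fluorescein emission 520 nm, excitation 485 nm | read-out basis = % inhibition versus plate control and blank means | benchmarks = plate controls and plate blanks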
KCC2 mod: modulates chloride dependent transport by human KCC2. KCC2 cells, thallium flux FluoZin-2 fluorescence. Q9H2X9. B-score of Tl+ flux slope (higher = more flux/activation; lower = inhibition) at 10 µM. 190,000 tested, 2.2% active;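 active = thallium flux slope and its plate-corrected score both differing from the plate sample mean at a set confidence after two filtering rounds, in either direction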;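 also: slope of fluorescence scaled to starting intensity during 10 to 20 s after thallium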
CHT act confirm: human CHT activation, confirmatory screen. shares compounds with CHT PAM. CHT-expressing cells, membrane potential dye fluorescence (FDSS); % of choline EC20–EC90 response window; HEK293 expressing CHT LV-AA mutant; choline added at its EC20. activation, % at 10 µM. 2,500 tested, 91% active. AID 504833;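 active = primary screen active, with duplicate mean activation above negative control mean plus 3 SD, cut at about 11% in these data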
HEK293 MP dye: counter-screen for CHT activators: effect in parental HEK293 cells | shares compounds with CHT PAM | membrane potential dye fluorescence (FDSS); measured after EC20 choline addition | ratio readout change at 10 µM, hits read low | 2,500 tested, 62% active | AID 623908;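 active = duplicate-averaged ratio beyond 3 SD from buffer wells, up or down, though filed actives are nearly all decreases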
An asterisk follows results filed as active; i = inactive; / = no result shown. Rows were chosen to be rich in hits. Some 2.6% of all compounds tested hit in one or more screens of this group.

SMILES	CHT PAM	CHT inh	Rad51 HR inh	KCC2 mod	CHT act confirm	HEK293 MP dye
c1ccc(-c2[nH]c(-c3ccccc3)[n+](CC3CO3)c2-c2ccccc2)cc1 (stereo unspecified)	i	i	-4	-2.2	25*	i
O=[N+]([O-])c1ccc(N2CCCC(C(F)(F)F)C2)c2ccncc12 (stereo unspecified)	i	i	/	/	/	/
COc1cc(OC)c(OC)cc1CNCCc1cccc(F)c1	i	i	/	/	/	/
COc1ccc(C(=O)OC2C[C@H]3CC[C@H](C2)N3C)cc1OC (stereo partly specified)	6.6*	i	/	/	40*	-32*
COc1ccc(-n2c(/C=C3\C(=O)Nc4ccccc43)nc3ccccc3c2=O)cc1	i	i	-31	1.5	/	/
CN1CCN(c2ccc3nccnc3c2)CC1	i	i	-2	-0.21	16*	i
N=C1c2ccccc2CN1NC(=O)c1ccccc1	i	i	15	-0.12	/	/
CCC1(CC)C(=O)C=CNC1=O	i	i	/	/	/	/
COC(=O)C1=C(c2cccc(OC)c2OC)C[C@@H]2CC[C@H]1N2C(=O)NCCO	i	i	3	/	/	/
CN(C)C(=O)Oc1cccc(OCc2n(C)c3ccccc3[n+]2C)c1	7*	i	-4	0.26	55*	-42*
CC1=C2[C@@H]3OC(=O)[C@H](C)C3CC[C@@]2(C)C=CC1=O (stereo partly specified)	i	i	/	/	/	/
CCOC(=O)C1CCN(C(C)C(=O)c2c(C)[nH]c3cc(C)ccc23)CC1 (stereo unspecified)	i	i	4	-0.46	/	/
O=[N+]([O-])c1ccc(N2CCNCC2)cc1NCC1CCCO1 (stereo unspecified)	9*	i	-5	-0.81	56*	-66*
CCC(CO)Nc1ccc([N+](=O)[O-])c2cccnc12 (stereo unspecified)	i	i	0	0.2	/	/
N=C1c2ccccc2CN1c1ccc(F)c([N+](=O)[O-])c1	i	i	20	0.81	46*	-26*
c1ccc(-c2cc(-c3ccccc3)[n+](-c3ccccc3)c(-c3ccccc3)c2)cc1	i	i	15	-1.5	/	/
Cc1c(N=Cc2c(O)n(Cc3ccco3)c(=O)[nH]c2=O)c(=O)n(-c2ccccc2)n1C	i	i	6	0.015	/	/
Clc1ccc(CCC(Cn2ccnc2)Sc2c(Cl)cccc2Cl)cc1 (stereo unspecified)	i	i	/	/	30*	-27*
CCOC(=O)c1c(N)n(CCN2CCCCC2)c2nc3ccccc3nc12	i	i	10	0.59	29*	-42*
Cc1ccc(-c2cc(-c3ccc(C)cc3)[n+](-c3ccc(C(=O)[O-])cc3)c(-c3ccc(C)cc3)c2)cc1	9.7*	i	/	/	12*	-35*
Cc1cc(N2CCOCC2)nc2ccc(NC(=O)CCC(=O)N3CCC4(CC3)OCCO4)cc12	i	i	/	0.69	53*	-38*
Cn1cnnc1Sc1cc(N2CCNCC2)ccc1[N+](=O)[O-]	i	i	13	0.48	/	/
CCCC(C)C1(CC)C(=O)NC(=Nc2ccc(OC)cc2)NC1=O (stereo unspecified)	i	i	-2	0.53	/	/
O=[N+]([O-])c1ccc(C[n+]2c(-c3ccccc3)cc(-c3ccccc3)cc2-c2ccccc2)cc1	i	i	/	/	49*	-47*
CN1CCc2nc3sc(C#N)c(N)c3c(-c3cccs3)c2C1	8.5*	i	-3	/	39*	-59*
SMILES	CHT PAM	CHT inh	Rad51 HR inh	KCC2 mod	CHT act confirm	HEK293 MP dye
CNC(=S)N(C)CCc1cc2c(c(OC)c1/C=C1/C(=O)NC(=O)N(C)C1=O)OCO2	6.6*	i	-10	0.46	37*	-54*
O=C1Nc2ccccc2/C1=C/c1cnc[nH]1	i	i	-1	0.81	45*	-30*
CCOc1cc(-c2nc3c(C)cccn3c2NCC2CCCO2)ccc1O (stereo unspecified)	6.4*	i	-4	-1.2	56*	-34*
CCOC(=O)c1ccc(-[n+]2c(-c3ccccc3)cc(-c3ccccc3)cc2-c2ccccc2)cc1	7.7*	i	/	/	63*	i
COCCN1Cc2cc(=O)n3c([nH]c4ccccc43)c2C1=N	i	i	7	1.2	53*	-42*
CCn1c(=O)n(CC)c2cc([N+](=O)[O-])c(N3CCNCC3)cc21	i	i	6	1.1	/	/
Cc1ccc2c(c1)C1CN(C)CCC1N2C(=O)COc1ccc(S(=O)(=O)N2CCOCC2)cc1 (stereo unspecified)	i	i	-1	0.71	/	/
Cc1ccc(C(=O)c2cc(Br)ccc2N)cc1	i	i	/	/	/	/
CCOC(=O)N(CC)c1ccc(C(O)(C(=O)OC)C(F)(F)F)cc1 (stereo unspecified)	i	i	-6	-0.19	/	/
C[n+]1c(-c2ccccc2)cc(-c2ccc(Cl)cc2)cc1-c1ccccc1	7.2*	i	4	0.028	30*	-29*
NS(=O)(=O)c1cccc(N2CCNCC2)c1	i	i	-96	/	/	/
N=C1c2ccccc2CN1c1cccc([N+](=O)[O-])c1	i	i	22	0.26	54*	-38*
CS(=O)(=O)c1ccc(C2=C(c3ccccc3)C(=O)OC2)cc1	i	i	-4	/	/	/
